Assay outcomes: PubChem BioAssay, Broad Institute
PGC1a Ac signal: raises PGC1a acetylation signal in U2OS cells. activation, % at 15.6 µM. U2OS PGC1a acetylation AlphaScreen, overnight. actives 0.21% (n = 350,000);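 active = every replicate reaching activation of at least 50%, whatever the mean replicate activation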;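 note: hits raise the AlphaScreen acetylation signal above neutral controls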
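System: Flag-PGC1a/GCN5 U2OS cells | Quantity: 7000 cells/well | Times: Overnight compound treatment, 37 °C | Measured by: AlphaScreen proximity luminescence, anti-acetyl-lysine antibody | Dosing: One concentration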
* marks the source's active call; other numbers are inactive results. The sample as a whole holds a higher share of hits than the screen did.

For OC(COc1ccc(CNCCc2ccc(C(F)(F)F)cc2)cc1)CN1CCCCC1 (centres undefined) the results were PGC1a Ac signal 54*.
COc1ccc(-n2nc(C#N)c(Cl)cc2=O)cc1 was read as PGC1a Ac signal -90.
Screening COc1ccc2c(c1)c1nc3ccccc3nc1n2CC(=O)OC(C)C returned PGC1a Ac signal -46.
Cc1c(CCOC(=O)CC23CC4CC(CC(C4)C2)C3)sc[n+]1Cc1ccccc1 was read as PGC1a Ac signal 61*.
For CCOc1ccnc(OCC)c1Br the results were PGC1a Ac signal -44.
`O=C1CN(C(=O)Cn2ncc(Cl)c(Cl)c2=O)c2ccccc2N1` gave PGC1a Ac signal 74*.
C[C@@](Cc1ccc(O)c(O)c1)(NN)C(=O)O was read as PGC1a Ac signal -62.
`CC1=CCC2C(=O)N(c3cccc(C(=O)NCc4ccccc4)c3)C(=O)C2C1` (centres undefined) gave PGC1a Ac signal -63.
Screening CCn1c(CNc2ccc(C)cc2)nnc1SCC(N)=O returned PGC1a Ac signal 76*.
For COc1ccc(-c2cc(C(F)(F)F)nc(S(C)(=O)=O)n2)cc1 the results were PGC1a Ac signal 66*.
O=C(CCNC(=O)C1CCN(S(=O)(=O)c2ccc(F)cc2)CC1)NCc1ccccc1Cl was read as PGC1a Ac signal 64*.
Screening COc1ccc(OCC(=O)NNC(=O)c2c(-c3ccccc3Cl)noc2C)cc1 returned PGC1a Ac signal -62.
For OC(c1ccc(Cl)cc1Cl)C(Cc1cccnc1)n1cncn1 (centres undefined) the results were PGC1a Ac signal 59*.
`CCCCN(C)Cc1c(C)[nH]c2ccccc2c1=O` gave PGC1a Ac signal -49.
CCn1c(C(=O)NC2CCC(C)CC2)cc2sccc21 (centres undefined) was read as PGC1a Ac signal -44.
`O=C(C[C@H]1C[C@@H]2c3cc(NS(=O)(=O)c4ccc(F)cc4)ccc3O[C@@H]2[C@@H](CO)O1)N1CCc2ccccc2C1` gave PGC1a Ac signal -50.
`CO[C@H]1CN(C)C(=O)c2ccc(NS(=O)(=O)c3ccccc3)cc2OC[C@H](C)N(C(=O)NC(C)C)C[C@@H]1C` gave PGC1a Ac signal -59.
Screening O=c1[nH]c2nc(Cl)nc(Cl)c2[nH]1 returned PGC1a Ac signal -74.
CC(=O)c1ccc(NC(=O)c2ccc([N+](=O)[O-])o2)cc1 was read as PGC1a Ac signal 101*.
For CCN(CC)c1ccc(C(=C2C=CC(=[N+](CC)CC)C=C2)c2ccc(N(CC)CC)cc2)cc1 the results were PGC1a Ac signal -83.
For O=C(CCCCCCC(=O)Nc1ccccc1)NO the results were PGC1a Ac signal -40.
`O=C(C[C@@H]1C=C[C@@H](NC(=O)CN2CCOCC2)[C@H](CO)O1)NC1CCCCC1` gave PGC1a Ac signal -51.
C[C@@H]1CN([C@@H](C)CO)C(=O)c2cc(/C=C/c3ccccc3)cnc2O[C@@H]1CN(C)Cc1cccnc1 was read as PGC1a Ac signal -46.
Screening Cc1noc(C)c1S(=O)(=O)Nc1ccc2c(c1)C(=O)N([C@H](C)CO)C[C@@H](C)[C@@H](CN(C)S(=O)(=O)c1cccs1)OCCCC[C@H](C)O2 returned PGC1a Ac signal -51.
Screening OC[C@H]1[C@H](c2ccc(C#CC3CCCC3)cc2)[C@@H]2CN(CCC(F)(F)F)CCCCN12 returned PGC1a Ac signal 65*.
For C[C@@H]1CN([C@@H](C)CO)C(=O)CCCn2nncc2CO[C@H]1CN(C)S(=O)(=O)c1ccc(Cl)cc1 the results were PGC1a Ac signal -97.
For CO[C@@H]1CN(C)C(=O)c2cc(NC(=O)c3ccc4c(c3)OCO4)ccc2OC[C@@H](C)N(CC2CC2)C[C@H]1C the results were PGC1a Ac signal -105.
For O=C(CSc1nc(NS(=O)(=O)c2ccccc2)cc(=O)[nH]1)Nc1ccc(F)cc1 the results were PGC1a Ac signal 69*.
Screening COc1ccc(N2C(=O)CC2(/C=C/c2ccccc2OC)C(=O)NC2CCCC2)cc1 (centres undefined) returned PGC1a Ac signal -45.
For O=C(Nc1c(Cl)ccc2nsnc12)c1ccc([N+](=O)[O-])o1 the results were PGC1a Ac signal 74*.
`CCOc1ccc(-c2[nH]ncc2-c2ccc(OC)c(OC)c2)c(O)c1` gave PGC1a Ac signal 68*.
Screening CN(CCc1ccccc1)C(=O)c1ccc(NC(=O)Cc2ccc(NC(=O)C3CCN(C(=O)C4CCCCC4)CC3)cc2)cc1 returned PGC1a Ac signal -42.
For C=CCOC(=O)C1=C(C)NC(SCC)=C(C#N)C1c1ccc(Cl)cc1 (centres undefined) the results were PGC1a Ac signal -45.
Screening CN1CCN(C/C(=C2/N=C(c3ccccc3)OC2=O)N(C)C)CC1 returned PGC1a Ac signal -51.
Screening CC(C)NC(=O)Nc1ccc2c(c1)C(=O)N([C@@H](C)CO)C[C@@H](C)[C@H](CN(C)C(=O)NC(C)C)OCCCC[C@@H](C)O2 returned PGC1a Ac signal -49.
CCSC1=N/C(=C\c2ccccc2)C(=O)N1c1ccc(OC)cc1 was read as PGC1a Ac signal -51.
For CCOC(=O)c1ccc(NC(=O)CCS(=O)(=O)c2ccc(Br)s2)cc1 the results were PGC1a Ac signal 50*.
Screening COc1ccc(C(=O)Nc2cccc(S(C)(=O)=O)c2)cc1OC returned PGC1a Ac signal -41.
For CN(C)C(=O)C[C@H]1CC[C@H](NC(=O)C2CCC2)[C@@H](CO)O1 the results were PGC1a Ac signal -44.
`CCCCC(O)(CCCC)C(=O)N/N=C(\C)c1ccc(Cl)cc1` gave PGC1a Ac signal -44.
For CCC(CC)NC(=O)Cc1ccc(S(=O)(=O)N2CCOCC2)s1 the results were PGC1a Ac signal 52*.
`COC(C[C@H]1O[C@@H]1[C@H](O)[C@H](C)OCc1ccccc1)OC` gave PGC1a Ac signal -47.
`CCN(CC)CCNc1nc(-c2ccc(OC)cc2)c(-c2ccc(OC)cc2)s1` gave PGC1a Ac signal -45.
CCOC(=O)c1cnn(-c2ccccc2)c1-n1cccc1C(=O)C(=O)Nc1ccc(F)cc1 was read as PGC1a Ac signal 78*.
Nc1ccc(N2CCCCC2)cc1N1CCCCC1 was read as PGC1a Ac signal 54*.
`C=C1C(=O)[C@]23C[C@H]1CC[C@H]2[C@]1(C)[C@@H](OC(C)=O)CC[C@@](C)(C(=O)OC)[C@H]1C[C@@H]3OC(C)=O` gave PGC1a Ac signal -94.
Screening CCC(=O)NC1(Cc2ccc(O)cc2)CCCCC1 returned PGC1a Ac signal -44.
For O=C(NCc1ccc2c(c1)OCO2)c1ccc(NC(=O)C2CCCO2)cc1 (centres undefined) the results were PGC1a Ac signal 66*.
